From PubChem
Most compounds without a hit are left out; they make up all but 2.2% or so of the library.
EBV gp42 block – inhibitors of Epstein-Barr virus glycoprotein 42. 220,000 compounds, 0.42% hits. inhibition, % (tested at 21.74 µM). Q1HVG2. Fluorescence polarization binding assay, mP read-out; in the data active = inhibition above about 50%
Target sequence (Q1HVG2 whole entry, looked up): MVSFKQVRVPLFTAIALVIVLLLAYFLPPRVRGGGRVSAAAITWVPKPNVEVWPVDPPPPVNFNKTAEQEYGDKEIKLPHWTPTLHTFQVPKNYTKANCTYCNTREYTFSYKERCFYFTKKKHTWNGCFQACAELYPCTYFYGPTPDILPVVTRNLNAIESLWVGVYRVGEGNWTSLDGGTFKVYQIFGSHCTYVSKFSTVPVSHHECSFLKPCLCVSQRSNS
GLD-1 TGE inh – GLD-1-TGE RNA interaction inhibition (C. elegans). Q17339. purified GLD-1 + fluorescein TGE RNA, fluorescence polarization. inhibition, % at 5.96 µM. 320,000 compounds, 0.44% hits;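 active = percent inhibition above a per-plate cutoff, the plate mean of test compounds plus 3 SD, cut at about 30% in these data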;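 also: 0% = DMSO wells with GLD-1 and probe and 100% = wells lacking GLD-1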
MEX-5 binding – C. elegans MEX-5 TCR-2 RNA binding activity; activity score (negative = inhibition of binding), % at 10 µM; 300,000 compounds, 0.38% hits; AID 1832; MEX-5/FITC-TCR2 RNA binding, fluorescence polarization; active compounds read low; Q9XUB2;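 active = inhibition past about -25% in most replicates, and total fluorescence under double the plate's negative control median, limit read from the data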;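 also: 0% = DMSO and -100% = 5 µM competing unlabeled TCR2 RNA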
BCLXL inh – inhibitors of human Bcl-xL. 320,000 compounds, 0.7% hits. inhibition, % at 10.9 µM. Q07817. GST-Bcl-xL / FITC-Bim BH3 peptide fluorescence polarization;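 active = inhibition above the mean of all tested compounds plus 3 SD, cutoff set per campaign, cut at about 30% in these data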;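 also: 0% = DMSO wells and 100% = unlabeled Bim-BH3 peptide competitor; inhibitors lower millipolarization by displacing the labeled peptide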
Target sequence (Q07817 whole entry, looked up): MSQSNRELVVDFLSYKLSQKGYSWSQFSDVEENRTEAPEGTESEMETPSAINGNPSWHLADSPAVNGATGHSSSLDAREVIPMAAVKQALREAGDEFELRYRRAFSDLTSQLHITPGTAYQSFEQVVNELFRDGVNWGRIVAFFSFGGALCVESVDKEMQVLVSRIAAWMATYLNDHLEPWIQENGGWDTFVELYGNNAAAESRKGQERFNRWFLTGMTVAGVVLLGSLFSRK
IMP-1 inh – blocks Pseudomonas aeruginosa IMP-1 metallo-beta-lactamase. inhibition, % at 5.6 µM. 290,000 compounds, 0.45% hits. purified IMP-1, nitrocefin hydrolysis, epi-absorbance fluorescence;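 active = inhibition above the mean plus 3 SD of all compounds in the same screening run, cut at about 4.5% in these data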;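 also: 0% = IMP-1 with DMSO and 100% = DMSO wells lacking enzyme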
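System: purified IMP-1 / Input: IMP-1 dispensed at 0.2 nM / Medium: 50 mM HEPES pH 7.1, 50 µM ZnSO4, 0.05% Brij 35 / Timing: 15 min enzyme–compound preincubation, then 25 min nitrocefin reaction, 25 °C / Technique: plate fluorescence quenching by hydrolysis product, ex 480/em 530 nm / Repeats: singlicate testing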
VIM-2 inhibitor – blocks Pseudomonas aeruginosa VIM-2 metallo-beta-lactamase | purified VIM-2, nitrocefin hydrolysis, epi-absorbance fluorescence | inhibition, % at 5.6 µM | 290,000 compounds, 0.89% hits;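 active = inhibition above the mean of all tested compounds plus 3 SD, cutoff set per screening run, cut at about 7.5% in these data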;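 also: red hydrolysis product quenches plate fluorescence so inhibitors raise well fluorescence; 0% = enzyme with DMSO and 100% = DMSO without enzyme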
* = called active by the depositor.

`NC(=O)c1ccsc1NC(=O)COc1ccccc1` gave EBV gp42 block -4.6, GLD-1 TGE inh 14.7, MEX-5 binding -2.8, BCLXL inh 47.4*, IMP-1 inh -2.7 and VIM-2 inhibitor -2.7.
`C(=N\Nc1nc2ccccc2[nH]1)/c1ccccn1` gave EBV gp42 block -2.2, MEX-5 binding -42.0*, IMP-1 inh -3.3 and VIM-2 inhibitor -3.6.
For O=C(CSc1ccc2nnc(-c3cccs3)n2n1)N1CCCC1 the results were EBV gp42 block -12.5, GLD-1 TGE inh 4.5, MEX-5 binding -2.2, BCLXL inh 1.5, IMP-1 inh -4.5 and VIM-2 inhibitor 8.1*.
COc1ccccc1N1CCN(C(=O)c2ccc(COc3cccc4c3OC(C)(C)C4)cc2)CC1 was read as GLD-1 TGE inh 12.0, MEX-5 binding -1.2 and BCLXL inh 3.8.
Screening N#CC(C#N)=C(N)CSc1cccc[n+]1[O-] returned EBV gp42 block -6.7, GLD-1 TGE inh 15.9, MEX-5 binding -4.4, BCLXL inh 30.4*, IMP-1 inh -6.2 and VIM-2 inhibitor -4.5.
For COc1cccc(/C=N/NC(=O)c2ccc(=O)[nH]n2)c1O the results were EBV gp42 block -12.5, GLD-1 TGE inh -3.8, MEX-5 binding -35.0*, BCLXL inh 0.5, IMP-1 inh -4.3 and VIM-2 inhibitor -5.5.
For CCN1C(=O)[C@@H]2[C@@H](c3ccc(SC4CCCCC4)cc3)N3CCC[C@@]3(C(=O)OC)[C@@H]2C1=O the results were GLD-1 TGE inh -2.3, MEX-5 binding 10.2 and BCLXL inh 7.6.
For O=[N+]([O-])c1nn(-c2ccc3c(c2)OCCO3)n(O)c1=NCc1ccc(F)cc1 the results were EBV gp42 block -2.4, GLD-1 TGE inh 6.4, MEX-5 binding 0.4, BCLXL inh 14.1, IMP-1 inh -2.5 and VIM-2 inhibitor -3.0.
For Cc1ccc2c(c1)[C@H]1[C@H](CO2)[C@H](c2ccccc2)[C@]2(C)C(=O)N(Cc3ccc(Cl)cc3)CC(=O)N12 the results were GLD-1 TGE inh -3.6 and BCLXL inh -5.3.
For CN1CCN(C(=O)CCCN2C(=O)/C(=C/c3cccc(Br)c3)SC2=S)CC1 the results were MEX-5 binding -1.5, IMP-1 inh 2.2 and VIM-2 inhibitor 11.5*.
`CC(=O)N1C(=O)c2cccc3cccc(c23)C(=O)N1C(C)=O` gave EBV gp42 block -17.4, GLD-1 TGE inh -2.0, MEX-5 binding 0.4, BCLXL inh -3.5, IMP-1 inh -2.2 and VIM-2 inhibitor -2.0.
For Cc1ccccc1CC(=O)Nc1ccc(S(=O)(=O)N2CCN(C)CC2)cc1 the results were GLD-1 TGE inh -3.5, MEX-5 binding 2.4, BCLXL inh 1.4, IMP-1 inh 1.1 and VIM-2 inhibitor 0.2.
Screening Cc1c(C=O)c2ccccn2c1C(=O)c1cccs1 returned EBV gp42 block 34.8, GLD-1 TGE inh 78.8*, MEX-5 binding -4.5, BCLXL inh 87.6*, IMP-1 inh -1.9 and VIM-2 inhibitor 8.3*.
CCOC(=O)CSc1ccc2nnc(-c3cccs3)n2n1 was read as EBV gp42 block -7.2, GLD-1 TGE inh -1.9, MEX-5 binding 2.7, BCLXL inh 7.4, IMP-1 inh -4.6 and VIM-2 inhibitor 7.4.
`COc1ccc(N2CCN(c3nc4cc(C)ccc4cc3C=O)CC2)cc1` gave GLD-1 TGE inh 3.1, MEX-5 binding 1.0, BCLXL inh 4.6, IMP-1 inh -3.6 and VIM-2 inhibitor -3.0.
Screening CC(=O)c1c(C)oc2c1cc(NS(=O)(=O)c1ccc(C(=O)O)cc1)c1ccccc12 returned GLD-1 TGE inh 15.7, MEX-5 binding -2.1, BCLXL inh 7.6, IMP-1 inh -0.4 and VIM-2 inhibitor 0.4.
Screening Cc1ccc(C2C3CN(C(C)C)CC=C3C(C#N)=C(N)C2(C#N)C#N)cc1 (stereo not drawn) returned EBV gp42 block 89.1*, GLD-1 TGE inh 109.1*, MEX-5 binding -27.9* and BCLXL inh 109.0*.
CCCS(=O)(=O)N1CCCC(C(=O)NCCCN2CCN(c3ccc(F)cc3)CC2)C1 (stereo not drawn) was read as EBV gp42 block -5.5, GLD-1 TGE inh -1.3, MEX-5 binding 2.2, BCLXL inh 7.0, IMP-1 inh 5.4* and VIM-2 inhibitor -1.0.
`COc1ccc(-c2cc(C(=O)Nc3cc(Br)ccc3O)no2)cc1` gave GLD-1 TGE inh 1.9, MEX-5 binding 1.5, BCLXL inh 2.1, IMP-1 inh 52.4* and VIM-2 inhibitor 0.0.
Screening CC(C)=C1C2CCC1C(C(=O)Nc1cc(C)cc(C)c1)C2C(=O)O (stereo not drawn) returned EBV gp42 block -4.2, GLD-1 TGE inh 0.3, MEX-5 binding 1.2, BCLXL inh 7.0, IMP-1 inh -1.8 and VIM-2 inhibitor 9.4*.
Screening O=c1oc2cc(O)ccc2cc1-c1nc2c(s1)CCc1ccccc1-2 returned EBV gp42 block 126.6*, GLD-1 TGE inh 99.5*, BCLXL inh 36.6*, IMP-1 inh -0.5 and VIM-2 inhibitor -0.5.
COc1ccc(/C=C2\Oc3cc(OC(=O)N4CCOCC4)ccc3C2=O)cc1 was read as EBV gp42 block -17.4, GLD-1 TGE inh 1.2, MEX-5 binding 2.7, BCLXL inh 5.8, IMP-1 inh -2.3 and VIM-2 inhibitor -3.9.
`Oc1c(Cl)cc(Cl)cc1CNc1ccc(Br)cn1` gave EBV gp42 block -8.0, GLD-1 TGE inh -0.5, MEX-5 binding 1.8, BCLXL inh 2.4, IMP-1 inh 6.1* and VIM-2 inhibitor -2.1.
`COc1ccccc1C(=O)Nc1ccnn1C1CCN(C2CCSCC2)CC1` gave GLD-1 TGE inh 19.6, MEX-5 binding -2.6, BCLXL inh 42.2*, IMP-1 inh -4.4 and VIM-2 inhibitor -1.1.
CN1C2C=C3C(C#N)=C(N)C(C#N)(C#N)[C@H](c4c(F)cccc4F)[C@H]3C1CC2 (stereo partly drawn) was read as EBV gp42 block -20.9, GLD-1 TGE inh 26.1, MEX-5 binding -5.8, BCLXL inh 18.8, IMP-1 inh -1.4 and VIM-2 inhibitor -2.7.
`COCCNC(=S)NN(c1ccccc1)c1ccccc1` gave EBV gp42 block -1.3, GLD-1 TGE inh 5.5, MEX-5 binding -2.3, BCLXL inh -1.9, IMP-1 inh -3.7 and VIM-2 inhibitor -2.1.
For CC(=O)N1CCN(c2nnc(-c3ccccc3)c3ccccc23)CC1 the results were GLD-1 TGE inh -3.1, MEX-5 binding -0.9, BCLXL inh 2.4, IMP-1 inh -1.8 and VIM-2 inhibitor -1.7.
Screening CCCn1c(=N)c(S(=O)(=O)c2ccc(F)cc2)cc2c(=O)n3ccccc3nc21 returned GLD-1 TGE inh 1.7, MEX-5 binding -6.9, BCLXL inh 2.7, IMP-1 inh -4.3 and VIM-2 inhibitor 8.9*.
CCOc1ccc2nc3cc(NCc4ccc(OC)cc4)ccc3c(N)c2c1 was read as GLD-1 TGE inh -40.5, MEX-5 binding -33.0*, BCLXL inh 184.2*, IMP-1 inh -1.3 and VIM-2 inhibitor -1.4.
